# Most compounds without a hit are left out; they make up all but 0.72% or so of the library.
# PolyA inhibitor: blocks polyadenylation in yeast reporter cells; S. cerevisiae SKY197-pL101 polyadenylation reporter, beta-gal luminescence; efflux-impaired pdr1/pdr3 knockout yeast; score 100 = 6 SD above DMSO; activity score, % at 12 µM; 300,000 tested, 0.02% active; AID 1875;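 active = lowest replicate activity score at least 50, where 100 means six control SD above control mean; inconclusive = lowest score under 50 but half or more replicates reach 50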;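 note: yeast exposed to compound for 9 h at 30 °C; higher score means more reporter readthrough which indicates perturbed polyadenylation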
# STK33 inh: blocks human STK33 kinase activity. Q9BYT3. 320,000 tested, 0.073% active. purified STK33, MBP phosphorylation, ADP-Glo luminescence. inhibition, % at 10 µM;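 active = inhibition at or above 25%, using the most active replicate where run in duplicate; inactive = inhibition below 25%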
# AI-2 QS mod: modulators of Vibrio harveyi AI-2 quorum sensing system; Vibrio harveyi JMH597 AI-2 luminescence/OD600 ratio, 9 h; hits give low values; strain lacks LuxN and CqsS sensors; 0 = neutral-control median; activity change, % at 7.5 µM; 300,000 tested, 0.4% active; in the data active = activity change below about -75%, passing the limit was not always enough; inconclusive = no clear call, values can overlap the other calls;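 note: luminescence divided by OD600 gain over 9 h not by final OD600 alone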
# GSK3beta inhib: inhibitors of human GSK3beta kinase. P49841. GST-GSK3beta kinase, ADP-Glo luminescence, 60 min; hits give low values. activity score (negative = inhibition), % at 10 µM. 300,000 tested, 0.038% active. AID 2097;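 active = more than half of replicate wells score below -50%, meaning over 50% inhibition versus plate controls; inconclusive = some replicates but at most half score below -50%; inactive = no replicate scores below -50%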;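 note: 0% = median DMSO wells and -100% = median GW8510 positive control wells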
#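 Test system: GST-tagged human GSK3beta kinase, cell-free; evaluation: activity score scaled between in-plate DMSO and GW8510 controls; measured by: ADP-Glo luminescence; incubation: 60 min reaction, RT; benchmarks: DMSO and 20 µM GW8510; reagent: peptide substrate plus 25 µM ATP (final); medium: Tris/MgCl2 kinase buffer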
# GSK3 alpha inh: human GSK-3 alpha kinase inhibition; 320,000 tested, 0.1% active; P49840; inhibition, % at 10 µM; ADP-Glo luminescence, 60 min;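 active = more than half of replicates show inhibition above 20%; inconclusive = some but at most half of replicates above 20% inhibition; inactive = no replicate shows inhibition above 20%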;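 note: GST-tagged GSK-3 alpha with peptide substrate and 25 µM ATP; 0% = DMSO neutral wells and 100% = GW8510 positive control wells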
# Target sequence (P49840 whole entry, looked up): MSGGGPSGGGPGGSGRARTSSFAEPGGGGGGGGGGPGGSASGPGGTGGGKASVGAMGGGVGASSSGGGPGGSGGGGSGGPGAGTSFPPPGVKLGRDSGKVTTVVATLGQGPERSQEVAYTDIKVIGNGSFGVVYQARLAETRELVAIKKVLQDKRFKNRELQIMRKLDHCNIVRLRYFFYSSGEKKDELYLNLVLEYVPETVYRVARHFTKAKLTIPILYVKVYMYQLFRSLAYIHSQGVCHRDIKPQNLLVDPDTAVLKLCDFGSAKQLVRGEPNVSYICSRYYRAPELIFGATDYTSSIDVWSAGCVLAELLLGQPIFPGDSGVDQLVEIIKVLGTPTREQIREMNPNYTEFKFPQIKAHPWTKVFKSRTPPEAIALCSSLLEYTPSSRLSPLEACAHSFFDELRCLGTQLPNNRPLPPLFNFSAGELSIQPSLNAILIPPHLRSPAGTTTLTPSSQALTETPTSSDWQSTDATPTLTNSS
# CR mimetic SO: lowers age-related superoxide in aged yeast cells; S. cerevisiae aged cells, superoxide DHE fluorescence; hits give low values; superoxide response (% of plate mean), % at 10 µM; 330,000 tested, 0.18% active;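 active = superoxide response under a set limit, about three screen SD below normal, cut at about 65% in these data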;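 note: yeast aged for seven days with compound at 30 °C before DHE staining; 100% = average MFI of all compound-treated wells on the plate with controls excluded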
# Superoxide pick: confirmation of caloric restriction mimetics inhibiting yeast age-related superoxide | shares compounds with CR mimetic SO | S. cerevisiae aging, superoxide DHE fluorescence; hits give low values | superoxide response (% of plate), % at 10 µM | 850 tested, 1% active | AID 434994;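 active = superoxide signal below 65% of the plate average of sample wells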;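 note: cells aged with compound for 7 days at 30 degrees C before staining; 100% equals mean DHE fluorescence of all compound wells on the plate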
# DHE counter: compound alters DHE oxidation or fluorescence in yeast; shares compounds with CR mimetic SO; S. cerevisiae BY4741, flow cytometry; hits give low values; fluorescence response, % at 10 µM; 850 tested, under 10 active;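 active = fluorescence response below 15%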;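 note: percent of the mean fluorescence averaged over all compound wells on the plate; lower means stronger quenching of DHE signal or ROS scavenging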
# Active calls of the source: *; ? = inconclusive; / = no result shown.
SMILES,PolyA inhibitor,STK33 inh,AI-2 QS mod,GSK3beta inhib,GSK3 alpha inh,CR mimetic SO,Superoxide pick,DHE counter
CCc1ccc(NC(=O)CSc2nnc(-c3ccco3)o2)cc1,-8,0,-9,0,2,65*,88,92
CCCCn1c(N)c(N(CC(C)C)C(=O)c2cccs2)c(=O)[nH]c1=O,6,-1,20,0,1,95,/,/
CC(=O)c1cccc(NC(=O)CSc2n[nH]c(=O)n2C2CC2)c1,/,1,/,/,0,102,/,/
COc1ccc(N)cc1NC(=O)CN1CCCC1,6,0,3,1,-1,98,/,/
CC(=O)Nc1ccccc1OCC(=O)N(Cc1ccccc1)C(C)C,-29,-1,32,1,-3,93,/,/
Clc1ccc(CSc2ccc(-c3ccco3)nn2)cc1,-2,1,-35,-1,-1,104,/,/
Cc1ccc(-c2nnc(Nc3ccc(C(N)=O)cc3)c3ccccc23)cc1S(=O)(=O)NCC1CCCO1 (stereo not given),-9,0,33,0,-3,95,112,100
O=C(Cc1cccs1)NCCS(=O)(=O)N1CCN(c2ccccc2F)CC1,9,0,28,-2,-2,95,/,/
CC(=O)N1CCN(C(=O)c2ccc(Cl)c(S(=O)(=O)N3CCCCCC3)c2)CC1,/,-1,/,/,-1,131,/,/
CCOc1ccc(N2CC(C(=O)Nc3ccccc3C(=O)N3CCOCC3)CC2=O)cc1 (stereo not given),14,-2,28,-1,-1,114,/,/
CC(=O)Nc1ccc(S(=O)(=O)N2CCCC2)cc1,2,0,0,-5,1,101,98,115
CC(C)(C)Nc1ncnc2c1cnn2-c1ccccc1,-1,1,28,0,-1,87,100,95
Cn1c(=O)c2[nH]c(N3CCCCC3)nc2n(C)c1=O,2,-2,-2,-4,-2,65*,80,90
COc1ccc(-c2c(-c3cc(OC)cc(OC)c3)n(C)c3ccc(-c4ccc5[nH]ccc5c4)cc23)cc1,/,2,/,/,9,96,/,/
NS(=O)(=O)c1ccc(CCNC(=O)C(=O)NCC2OCCN2S(=O)(=O)c2cc(F)ccc2F)cc1 (stereo not given),0,-1,26,1,8,63*,97,101
CCOc1ccc(NC(=O)CN2CCN(CC(=O)Nc3ccc(OC)cc3OC)CC2)cc1,1,0,22,-1,-2,62*,107,106
CSc1ncc(Cl)c(C(=O)Nc2cccc(C)c2)n1,-1,2,23,1,0,96,101,90
CC(=O)N(C)c1nc(N)n(-c2ccccc2)n1,5,-1,1,-2,-1,94,/,/
CC(=O)Nc1ccc(NC(=O)CSc2ccc(-c3ccc(-n4ccnc4)cc3)nn2)cc1,21,0,2,-2,0,111,89,112
Cc1cc(C)c(S(=O)(=O)Nc2ccccc2C(=O)N2CCCC2)c(C)c1,-12,-2,15,0,-2,106,/,/
O=C(CN1CCN(CC(=O)Nc2ccccc2Cl)CC1)Nc1ccc(F)c(F)c1,-3,0,22,0,-3,44*,95,94
Cc1noc(C)c1C(=O)N1CCN(c2ccc(OCc3ccccc3)cc2)CC1,-7,0,11,2,9,109,/,/
COc1ccc(/C=C2\SC(N3CCCCC3)=NC2=O)cc1,-4,2,22,3,2,55*,98,99
CC(C)Cn1c(N)c(C(=O)CSc2ncnc3sc4c(c23)CCCC4)c(=O)n(C)c1=O,-8,-2,22,1,2,117,/,/
Cc1cc(/C=c2\sc3nc4ccccc4n3c2=O)c(C)n1-c1ccc(C(=O)O)cc1,-7,/,-9,3,/,/,/,/
SMILES,PolyA inhibitor,STK33 inh,AI-2 QS mod,GSK3beta inhib,GSK3 alpha inh,CR mimetic SO,Superoxide pick,DHE counter
CC(C)=CCOc1c2ccoc2c(OCC=C(C)C)c2oc(=O)ccc12,/,/,/,/,/,94,/,/
CCn1c2ccccc2c2cc([N+](=O)[O-])ccc21,-44,0,0,1,-5,98,99,93
Cc1cc(Br)ccc1NC(=O)c1sc2ncnc(N3CCN(c4ccccn4)CC3)c2c1C,14,1,26,3,0,95,/,/
O=C(CCc1nnc(CCc2ccccc2)o1)NC(c1cccnc1)C(F)(F)F (stereo not given),?,-1,17,-1,0,93,/,/
O=C(CN(c1ccc2c(c1)OCCO2)S(=O)(=O)c1ccccc1)NCc1ccc(Cl)cc1,-13,0,11,3,-4,62*,102,91
NC(=O)CSc1nnc(-c2ccc(O)cc2)n1Cc1ccco1,-5,1,26,-1,2,88,/,/
CCOC(=O)c1ccc(NC(=O)Nc2ccn(C)n2)cc1,-9,-1,9,4,2,63*,103,96
O=C(COc1coc(CN2CCCc3ccccc32)cc1=O)Nc1cccc([N+](=O)[O-])c1,35,0,16,-4,2,108,/,/
CC(C)C(NC(=S)Nc1ccccc1)C(=O)O (stereo not given),16,0,38,1,0,107,/,/
COc1ccc2c(C)cc(SCC(=O)c3ccc4c(c3)OCO4)nc2c1,-14,0,3,-2,1,64*,94,95
CCc1ccc(NC(=O)CCS(=O)(=O)c2ccc(Cl)cc2)cc1,6,-2,28,0,-3,51*,84,95
O=c1cc(-c2ccccc2)nc2cc(-c3ccc(Br)cc3)[nH]n12,1,0,44,-2,-1,53*,95,96
CCC1(c2ccc(F)cc2)NC(=O)N(CC(=O)Nc2cccnc2Cl)C1=O (stereo not given),-10,0,-6,-4,2,64*,117,101
COc1ccccc1NC(=O)CSc1ccc(-c2ccccn2)nn1,-13,0,10,2,0,113,101,97
CC1CCCCN1CCCNC(=O)CN1C(=O)c2cccnc2Oc2ccccc21 (stereo not given),5,-1,-2,-2,-1,111,/,/
O=C(C1CCCO1)N1CCN(c2c3c(nc4cc(-c5ccc(F)cc5)nn24)CCC3)CC1 (stereo not given),-32,1,11,-6,-5,63*,98,103
CCN1CCN(C(=O)N(CC(=O)Nc2ccc(C(N)=O)cc2)S(=O)(=O)c2ccc(C)cc2)CC1,18,/,25,1,/,/,/,/
